Compound activity (PubChem)
This is a sample that favours compounds with a hit; in the whole collection about 4.6% have one here.
TAAR1 agonist – agonists of human TAAR1. Q96RJ0. CHO RD-HGA16 TAAR1, Fluo-8 calcium fluorescence; vehicle wells 0%, saturating PEA agonist 100%. activation, % at 3 µM. actives 0.99% (n = 360,000);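 active = activation above the mean activation of all test compounds in the run plus 3 SD, cut at about 38% in these data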
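System: CHO RD-HGA16 cells carrying human TAAR1 plus Gα16; Incubation: 17-24 h seeding, 75 min 37 °C dye, 30 min RT; Measured by: Fluo-8 fluorescence, 5 s baseline then 140 s kinetic read; Control set: DMSO and PEA EC100; Replication: single well for each compound.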
OX1R antag-1 – antagonists of human orexin 1 receptor; O43613; CHO/OX1R cells, Fluo-8 calcium fluorescence, orexin A; inhibition, % at 5 µM; actives 0.43% (n = 330,000);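 active = inhibition above its plate's threshold, mean inhibition of all tested compounds on the plate plus 3 SD, cut at about 37% in these data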;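 note: 0% = orexin A challenge wells and 100% = SB-334867-A antagonist wells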
Target sequence (O43613 whole entry, looked up): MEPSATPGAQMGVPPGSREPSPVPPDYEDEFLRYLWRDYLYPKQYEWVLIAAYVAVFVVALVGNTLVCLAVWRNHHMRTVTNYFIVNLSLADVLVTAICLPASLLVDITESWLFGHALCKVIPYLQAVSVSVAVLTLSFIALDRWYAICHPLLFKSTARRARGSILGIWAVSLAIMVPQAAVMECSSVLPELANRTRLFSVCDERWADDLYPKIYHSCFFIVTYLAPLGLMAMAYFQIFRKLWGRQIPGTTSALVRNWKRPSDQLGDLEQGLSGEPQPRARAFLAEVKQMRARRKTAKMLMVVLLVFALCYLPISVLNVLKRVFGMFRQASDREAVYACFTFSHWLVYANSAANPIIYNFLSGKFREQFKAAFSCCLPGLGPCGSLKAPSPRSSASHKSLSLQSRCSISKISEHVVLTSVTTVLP
GPR7 antagonist – antagonists of human GPR7 (neuropeptides B/W receptor 1). GPR7-expressing cells, fluorescence antagonist assay. inhibition, % at 4.4 µM. actives 1.1% (n = 290,000). AID 1861; in the data active = inhibition above about 16%, passing the limit was not always enough;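 note: cells stimulated with the agonist NPW; 0% = agonist with vehicle and 100% = vehicle without agonist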
Target sequence (P48145 whole entry, looked up): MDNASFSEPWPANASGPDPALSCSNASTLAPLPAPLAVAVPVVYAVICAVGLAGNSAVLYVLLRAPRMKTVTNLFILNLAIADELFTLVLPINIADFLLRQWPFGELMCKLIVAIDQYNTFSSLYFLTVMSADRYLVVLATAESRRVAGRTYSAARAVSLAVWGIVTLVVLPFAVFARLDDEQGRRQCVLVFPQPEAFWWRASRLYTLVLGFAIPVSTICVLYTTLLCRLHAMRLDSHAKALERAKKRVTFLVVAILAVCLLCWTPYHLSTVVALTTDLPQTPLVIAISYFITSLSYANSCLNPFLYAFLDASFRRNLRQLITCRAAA
OX1R antag-2 – blocks the human orexin 1 receptor; O43613; OX1R-expressing cells, FRET antagonist read-out; inhibition, % at 6.6 µM; actives 1.8% (n = 330,000); AID 485270; in the data active = inhibition mostly above about 38%, no sharp cut-off; inactive = mostly below about 40%;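 note: 0% = agonist challenge alone and 100% = reference antagonist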
TAAR1 antag – human TAAR1 antagonism | Q96RJ0 | CHO RD-HGA16 TAAR1, Fluo-8 calcium fluorescence, antagonist | inhibition, % at 3 µM | actives 1.5% (n = 360,000);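 active = inhibition above a per-plate cutoff, the mean inhibition of test compounds on that plate plus 3 SD, cut at about 49% in these data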;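 note: 0% = DMSO plus EC80 beta-PEA response and 100% = DMSO alone without agonist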
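Material: RD-HGA16 CHO cells with stable hTAAR1 and Gα16; Dosing: single nominal final test compound concentration of 3 µM; Schedule: seeding 17-24 h prior, 75-min 37 °C, 30-min RT dye loading; Detection: kinetic Fluo-8 calcium fluorescence measurement; Measure: % inhibition from peak post-agonist over basal fluorescence ratio; Benchmarks: vehicle and agonist controls.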
CHO parental Ca – counter-screen for OX1R antagonists: effect in parental CHO cells | parental CHO-K1, ATP-induced calcium, Fluo-8 fluorescence | inhibition, % at 5.6 µM | actives 0.63% (n = 330,000);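 active = inhibition above that plate's mean sample inhibition plus 3 SD, cut at about 26% in these data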;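 note: 0% = ATP-challenged DMSO wells and 100% = DMSO wells without ATP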
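Measured by: calcium-sensitive Fluo-8 fluorescence / Test system: CHO parental line / Controls: ATP-challenged DMSO wells low, unchallenged DMSO wells high / Measure: % inhibition / Compound: single nominal dose of 5.6 µM per compound / Replicates: single well per compound, no replicates / Reagent: ATP as calcium-mobilizing challenge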
nonsel antag count – counter-screen for TAAR1 antagonists: nonselective antagonists | shares compounds with TAAR1 antag | counterscreen cell line, calcium fluorescence, antagonist mode | inhibition, % at 3 µM | actives 77% (n = 2,400) | AID 651780; in the data active = inhibition above about 22%;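 note: CHO-Ga16 host cells stimulated with ATP at an EC80 level; 0% = agonist EC80 plus vehicle and 100% = vehicle without agonist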
TAAR1 ant conf – human TAAR1 antagonism, confirmed | shares compounds with TAAR1 antag | actives 40% (n = 2,400) | AID 651785 | TAAR1-expressing cells, fluorescence antagonist read-out | inhibition, % at 3 µM; in the data active = inhibition above about 49%;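 note: CHO-Ga16 host cells challenged with agonist PEA near its EC80; 0% = agonist at EC80 plus vehicle and 100% = vehicle with no agonist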
Ga16 nonsel ag – nonselective Ga16 agonism, counter-screen. shares compounds with TAAR1 antag. Ga16-expressing cells, calcium fluorescence, agonist counterscreen. activation, % at 3 µM. actives 18% (n = 2,400). AID 651953; in the data active = activation above about 12%;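 note: 0% = vehicle wells and 100% = saturating stimulus response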
TAAR1 ag counter – activates human TAAR1 in antagonist counter-screen; shares compounds with TAAR1 antag; hTAAR1 cell line, fluorescence activation, agonist mode; activation, % at 3 µM; actives 2% (n = 2,400); in the data active = activation above about 37%;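 note: CHO cells stably expressing TAAR1 with calcium dye readout; 0% = DMSO vehicle and 100% = full agonist response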
Active calls of the source: *; / = no result given.

SMILES	TAAR1 agonist	OX1R antag-1	GPR7 antagonist	OX1R antag-2	TAAR1 antag	CHO parental Ca	nonsel antag count	TAAR1 ant conf	Ga16 nonsel ag	TAAR1 ag counter
O=C(CCCCCn1c(=S)[nH]c2ccc(Br)cc2c1=O)NCC1CCCO1 (centres undefined)	12	-24	-2	14	38	-17	/	/	/	/
N/C(COc1ncn(-c2ccccc2)n1)=N\S(=O)(=O)c1ccc(Cl)cc1Cl	-1	-16	-21	10	5	-18	/	/	/	/
CC(C)[C@H](NC(=O)C1CCCC1)C(=O)N1CCC[C@H]1C(=O)NCc1ccccc1	0	/	/	/	-15	/	/	/	/	/
O=C(N/N=C/c1cc2c(cc1Br)OCO2)c1ccccn1	-1	-26	-3	2	-4	-30	/	/	/	/
CCC(C)N=Cc1c(Nc2ccccc2)nc2c(C)cccn2c1=O (centres undefined)	2	-4	-7	13	-31	4	/	/	/	/
CCCN1C(=O)/C(=C\C=C2/Sc3ccccc3N2CC)SC1=S	/	/	-12	/	/	/	/	/	/	/
CNC(=O)C(C)c1ncc(C(F)(F)F)cc1Cl (centres undefined)	-3	-26	-7	17	98*	-13	2	-5	-1	-2
COc1ccccc1OCCC(=O)NNC(=O)c1ccccc1F	1	-15	/	1	103*	-14	-7	-8	11	8
CC(C)C[C@H]1CN(CCCC[C@@H]2CNC(=O)C(=O)N2CCc2ccccc2)C(=O)C(=O)N1Cc1ccccc1	2	/	/	/	-1	/	/	/	/	/
COc1cccc(OC)c1C(=O)Oc1ccc2c(c1)O/C(=C\c1ccncc1)C2=O	8	-12	-6	12	53*	-20	41*	56*	6	2
O=C(C(=O)N1CCN(C(=O)Cc2ccccc2)CC1)c1cccc(C(F)(F)F)c1	5	/	/	/	-38	/	/	/	/	/
CN(C(=O)c1sc2nc(N3CCOCC3)c3c(c2c1N)CCCC3)c1ccccc1	8	-28	-4	38	59*	-20	19	35	8	12
Cc1nn(-c2ccccc2)c(N2CCCC2)c1/C=N/n1cnc2scc(-c3ccccc3)c2c1=O	5	-31	-6	9	54*	-25	28*	39	3	2
COc1ccc(N2CCN(C(=O)COC(=O)c3oc4ccc(OC)cc4c3C)CC2)cc1	14	-7	/	9	69*	18	42*	57*	11	9
COc1ccc([N+](=O)[O-])cc1N(CC(=O)N1CCCCC1)S(C)(=O)=O	6	-28	-12	16	-3	-12	/	/	/	/
CCCCNC(=O)c1cc2nc3c(c(C(F)(F)F)n2n1)CCc1ccccc1-3	5	-3	0	18	19	2	/	/	/	/
Cn1c(N)c(S(=O)(=O)NCc2ccc(F)cc2)c(=O)n(C)c1=O	3	-25	-6	10	-5	-10	/	/	/	/
COC(=O)c1sccc1NC(=O)c1cc(-c2cc(C)ccc2C)nc2ccccc12	6	-14	4	9	16	-26	/	/	/	/
CCCOc1ccccc1OCC(=O)Nc1ccc(S(=O)(=O)N2CCCC2)cc1	4	-23	/	5	65*	-21	20	42	7	13
O=C(Nc1nc(-c2ccccc2)c(-c2ccccc2)s1)c1ccc(S(=O)(=O)N2CCCC2)cc1	6	2	-11	2	107*	0	0	0	-1	-1
CC(=O)c1c(C)[nH]c(C(=O)COC(=O)CN(C)S(=O)(=O)c2ccc(Cl)cc2)c1C	23	-15	-10	27	53*	-7	40*	42	18*	11
O=C(OCC(=O)N1CCN(C(=O)c2ccco2)CC1)c1cc(-c2cccc(Br)c2)nc2ccccc12	17	24	0	62*	58*	-22	34*	44	5	1
NC(=S)c1csc(CCNC(=O)c2ccccc2)n1	2	/	/	/	-7	/	/	/	/	/
O=C(C(=O)N1CCN(C(=O)c2ccco2)CC1)c1ccccc1	0	/	/	/	-8	/	/	/	/	/
C=CCN1C(=O)CN=C1Nc1cccc(C)c1	12	-17	-11	9	-11	-8	/	/	/	/
SMILES	TAAR1 agonist	OX1R antag-1	GPR7 antagonist	OX1R antag-2	TAAR1 antag	CHO parental Ca	nonsel antag count	TAAR1 ant conf	Ga16 nonsel ag	TAAR1 ag counter
Cc1ccc(OCCNS(=O)(=O)c2ccc(N3CCCC3=O)cc2)cc1	4	18	-7	26	-1	16	/	/	/	/
COc1cc(-c2nc3ccc(C)cn3c2NCc2ccccc2)ccc1SC1CCCCC1	6	-31	/	38	54*	-22	25*	30	2	0
CC(C)(C)OC(=O)CC[C@@H](C(=O)NCCCCCCCCCCC(=O)N1CCN(C(=O)OC(C)(C)C)CC1)n1cc(CCCCCNC(=O)OC(C)(C)C)nn1	8	-31	/	26	42	-21	/	/	/	/
CCOc1cc(S(=O)(=O)N2CCC(C(N)=O)CC2)ccc1F	5	-18	4	-5	-2	-6	/	/	/	/
CCOC(=O)/C(C#N)=C/c1cn(CCOc2ccc(OC)cc2)c2ccccc12	1	-15	-6	15	-1	4	/	/	/	/
CN(Cc1ccccc1)C(=O)N1CCOCC1	4	-4	-14	23	-24	2	/	/	/	/
O=[N+]([O-])c1cc2c(c([N+](=O)[O-])c1)Nc1ccccc1O2	5	/	/	/	9	/	/	/	/	/
Cc1ccc(C2NC(=O)c3n[nH]c(C(C)C)c32)cc1 (centres undefined)	1	/	/	/	-36	/	/	/	/	/
CC(C)(C)OC(=O)C[C@@H]1C/C=C\C[C@H](CC(=O)N[C@H](CO)Cc2ccccc2)C(=O)N[C@@H](Cc2ccccc2)COC1=O	17	-21	/	8	59*	-31	28*	40	5	1
CCOC(=O)C(Cc1ccc(NC(C)=O)cc1)N1C(=O)c2ccccc2C1=O (centres undefined)	14	-15	/	3	58*	-12	24*	46	9	8
CCOC(=O)N/N=C/c1c(C)c(C(=O)c2ccc(F)cc2)n2ccccc12	2	-46	-14	18	68*	-24	22*	44	3	-1
COC(=O)c1cc(Nc2cc(C)c3c(O)cccc3n2)cc(C(=O)OC)c1	9	-25	-19	27	63*	-13	24*	37	5	15
Cc1ccccc1-c1ccc2c(c1)[C@@H]1C[C@H]3[C@@H](CN1CC2)[C@H](C)OC(c1ccccc1)N3C (some centres undefined)	3	/	/	/	-17	/	/	/	/	/
Cc1ccccc1N(C(=O)c1snc(C(N)=O)c1N)C(C(=O)NCc1ccccc1)c1ccc(O)cc1 (centres undefined)	27	1	1	20	64*	-14	30*	54*	10	13
